{"data": "Measured values pooled from the literature", "target": "Dual specificity mitogen-activated protein kinase kinase 4 (MAP2K4, Homo sapiens, UniProt P45985)", "Residues used in one study (P45985 1-399)": "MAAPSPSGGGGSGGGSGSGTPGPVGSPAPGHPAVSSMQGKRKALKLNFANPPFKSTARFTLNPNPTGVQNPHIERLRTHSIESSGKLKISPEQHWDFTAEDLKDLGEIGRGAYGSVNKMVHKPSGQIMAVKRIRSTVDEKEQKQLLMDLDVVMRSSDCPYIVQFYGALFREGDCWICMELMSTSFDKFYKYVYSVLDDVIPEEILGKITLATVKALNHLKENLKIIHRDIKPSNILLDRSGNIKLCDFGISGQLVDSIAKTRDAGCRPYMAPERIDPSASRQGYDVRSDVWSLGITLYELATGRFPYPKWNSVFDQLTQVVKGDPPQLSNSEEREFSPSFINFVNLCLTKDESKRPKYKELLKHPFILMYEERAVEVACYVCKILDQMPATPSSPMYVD", "note": "Protocols differ between the studies behind these lines."}
{"SMILES": "Cc1cc(C)c(-n2ccn3nc(-c4cccnc4)cc23)cc1NC(=O)c1cc(C#N)cc(S(F)(F)(F)(F)F)c1", "effect on": "cell-free assay", "method": "competition with immobilised ligand", "concentration": "0.1 µM", "remaining binding [%]": 74.7}
{"SMILES": "C[C@@H](c1ccc(-n2cnc3c(N)ncnc32)cc1)N1CCc2nn(C)c(Cc3ccccc3)c2C1=O", "effect on": "binding", "method": "competition with immobilised ligand", "concentration": "0.1 µM", "remaining binding [%]": 57}
{"SMILES": "O=C(NCCCN1CCOCC1)c1ccc(Nc2ncc(Cl)c(-c3ccc(Cl)s3)n2)cc1", "effect on": "binding", "method": "competition with immobilised ligand", "concentration": "1 µM", "remaining binding [%]": 56}
{"SMILES": "CCC(=O)N[C@@H]1CC[C@H](C(=O)N(C)c2ccc(-c3nc4ccccc4o3)cc2)C1", "effect on": "cell-free assay", "method": "competition with immobilised ligand", "concentration": "1 µM", "remaining binding [%]": 100}
{"SMILES": "CC1CCCN1c1nccc(-c2cnn3ncccc23)n1 (stereo not drawn)", "effect on": "binding", "concentration": "1 µM", "remaining binding [%]": 100}
{"SMILES": "COc1cnc(Nc2cccc(S(N)(=O)=O)c2)nc1N1CCN(c2ccccc2)C(=O)C1", "effect on": "binding", "method": "competition with immobilised ligand", "concentration": "1 µM", "remaining binding [%]": 71}
{"SMILES": "N[C@H]1CCN(c2nccc(-c3cnn4ncccc34)n2)C1", "effect on": "binding", "concentration": "1 µM", "remaining binding [%]": 86}
{"SMILES": "O=C(NCCCN1CCOCC1)c1ccc(Nc2nccc(-c3cc4ccccc4s3)n2)cc1", "effect on": "binding", "method": "competition with immobilised ligand", "concentration": "1 µM", "remaining binding [%]": 69}
{"SMILES": "FC(F)(F)Oc1cccc(-c2cnc3ccc(-c4ccncc4)nn23)c1", "effect on": "cell-free assay", "method": "competition with immobilised ligand", "concentration": "5 µM", "remaining binding [%]": 69}
{"SMILES": "c1cnn2ncc(-c3ccnc(N4CCC45COC5)n3)c2c1", "effect on": "binding", "concentration": "1 µM", "remaining binding [%]": 62}
{"SMILES": "O=C(Nc1c[nH]nc1C(=O)NC1CCNCC1)c1cc(F)cc(F)c1", "effect on": "binding", "method": "competition with immobilised ligand", "concentration": "1 µM", "remaining binding [%]": 94}
{"SMILES": "CN(C)c1nccc(-c2cnc3ncccn23)n1", "effect on": "binding", "concentration": "1 µM", "remaining binding [%]": 84}
{"SMILES": "O=C1CCc2cc(Nc3cc(OC4CCOCC4)c([N+](=O)[O-])cc3Cl)ccc2N1", "effect on": "cell-free assay", "method": "competition with immobilised ligand", "concentration": "1 µM", "remaining binding [%]": 100}
{"SMILES": "Nc1ncc2c(n1)-c1c([nH]c3ccc(C#CC4CC4)cc13)CCCC2", "effect on": "binding", "method": "competition with immobilised ligand", "concentration": "1 µM", "remaining binding [%]": 24}
{"SMILES": "Cc1nc(C2CCN(C(=O)c3ccc(OC(F)(F)F)cc3N)CC2)c2ncc(N3CCN(C)CC3)cc2n1", "effect on": "cell-free assay", "method": "competition with immobilised ligand", "concentration": "1 µM", "remaining binding [%]": 100}
{"SMILES": "Cc1cnn2ncc(-c3ccnc(N(C)C)n3)c2c1", "effect on": "binding", "concentration": "1 µM", "remaining binding [%]": 100}
{"SMILES": "O=C(c1ccc(Nc2ncc(Cl)c(-c3ccc(Cl)s3)n2)cc1)N1CCC(N2CCCC2)CC1", "effect on": "binding", "method": "competition with immobilised ligand", "concentration": "1 µM", "remaining binding [%]": 42}
{"SMILES": "CC1=C(C#N)C(c2ccc3c(c2)c(NC(=O)c2ccccc2C)nn3C)C(C#N)=C(C)N1", "effect on": "cell-free assay", "method": "competition with immobilised ligand", "concentration": "1 µM", "remaining binding [%]": 79}
{"SMILES": "C=CC(=O)N1CCC(C(=O)NCC(=O)N2CCN(c3nc(-c4cnc(N)nc4C(F)F)nc(N4CCOCC4)n3)CC2)CC1", "effect on": "binding", "method": "competition with immobilised ligand", "concentration": "1 µM", "remaining binding [%]": 100}
{"SMILES": "Cn1cc(Cl)c2c(Oc3c(F)cc(Nc4cc(Cl)nc(N)n4)cc3F)ccnc21", "effect on": "cell-free assay", "method": "competition with immobilised ligand", "concentration": "0.1 µM", "remaining binding [%]": 80}
{"SMILES": "F[C@@H]1CCN(c2nccc(-c3cnn4ncccc34)n2)C1", "effect on": "binding", "concentration": "1 µM", "remaining binding [%]": 100}
